Experimental data taken from ChEMBL document CHEMBL4480427, “Further insights of selenium-containing analogues of WC-9 against Trypanosoma cruzi” (Bioorg Med Chem, 2019).
Values belong to the compound of their own block, whether it stands above or below them. Calls of active or inactive are those of the source. The rule behind the calls is not given here.

Columns and labels:
[1] = system: Trypanosoma cruzi; test: Antitrypanosomal activity against tdTomato red expressing Trypanosoma cruzi CL amastigotes infected in gamma-irradiated African green monkey Vero cells assessed as inhibition of parasite growth at 10 uM after 72 hrs by fluorescence assay relative to untreated control; format: functional; conditions: light or radiation study, read-out: GI
[2] = Cytotoxicity against African green monkey Vero cells after 72 hrs by Alamar Blue assay; format: cell-based; conditions: chlorocebus sabaeus, read-out: ED50
Procedure, shortened: (§1)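 Vero cells treated 72 h at 35 °C, 7% CO2, in quadruplicate wells, with untreated host-cell and DMSO toxicity controls. Alamar Blue was added at 10% of culture volume for 6 h at 35 °C, and absorbance read at 570 and 600 nm. Cytotoxicity was also scored by cell detachment under optical microscopy. Three biological replicates of 4 technical replicates each.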

[3] = system: Vero; test: Cytotoxicity against African green monkey Vero cells at 15 to 20 uM after 72 hrs by Alamar Blue assay; format: cell-based; conditions: chlorocebus sabaeus; procedure, shortened: as §1
[4] = system: Trypanosoma cruzi; test: Antitrypanosomal activity against tdTomato red expressing Trypanosoma cruzi CL amastigotes infected in gamma-irradiated African green monkey Vero cells assessed as inhibition of parasite growth at 1 uM after 72 hrs by fluorescence assay relative to untreated control; format: functional; conditions: light or radiation study, read-out: GI
[5] = system: Trypanosoma cruzi; test: Antitrypanosomal activity against tdTomato red expressing Trypanosoma cruzi CL amastigotes infected in gamma-irradiated African green monkey Vero cells after 72 hrs by fluorescence assay; format: functional; conditions: light or radiation study, read-out: ED50 (the source's name)
Procedure, shortened: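 Gamma-irradiated (2,000 Rads) Vero cells, 3.4 × 10^4/well in RPMI with 10% FBS, held overnight at 35 °C, 7% CO2. Infected 5 h with 3.4 × 10^5 tdTomato CL trypomastigotes/well, then washed. Compounds were serially diluted 1.56–25 µM in quadruplicate, with benznidazole reference at 0.39–6.25 µM. Fluorescence read 72 h post-infection. ED50 by non-linear regression, mean ± S.D. of 3 biological replicates.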

[6] = system: Trypanosoma cruzi; test: Antitrypanosomal activity against tdTomato red expressing Trypanosoma cruzi CL amastigotes infected in gamma-irradiated African green monkey Vero cells assessed as inhibition of parasite growth at 6 uM after 72 hrs by fluorescence assay relative to untreated control; format: functional, organism-based
[7] = system: Vero; test: Cytotoxicity against African green monkey Vero cells at 20 uM after 72 hrs by Alamar Blue assay; format: cell-based; conditions: chlorocebus sabaeus; procedure, shortened: as §1

Compound: N#C[Se]CCOc1ccccc1Oc1ccccc1
inhibition of growth at 10 µM [1]: 33%
CC50 at 72 h [2]: > 20 µM

Compound: N#C[Se]CCOc1ccc([N+](=O)[O-])cc1
Activity [3]: Toxic

Compound: FC(F)(F)[Se]CCOc1cccc(Oc2ccccc2)c1
inhibition of growth at 1 µM [4]: 30.9%
CC50 at 72 h [2]: > 20 µM

Compound: N#CCCOc1ccc(Oc2ccccc2)cc1
CC50 at 72 h [2]: > 20 µM

Compound: N#CSCCOc1ccccc1Oc1ccccc1
inhibition of growth at 10 µM [1]: 33%
CC50 at 72 h [2]: > 20 µM

Compound: O=C(Cn1ccnc1[N+](=O)[O-])NCc1ccccc1 [BENZNIDAZOLE]
CC50 at 72 h [2]: > 10 µM

Compound: N#CCCCOc1ccc(Oc2ccccc2)cc1
CC50 at 72 h [2]: > 20 µM

Compound: N#C[Se]CC1Cc2ccc(Oc3ccccc3)cc2O1 (racemic)
CC50 at 72 h [2]: > 20 µM
EC50 [5]: 0.0939 µM

EC50 [5]: > 10 µM
Compound: FC(F)(F)SCCOc1cccc(Oc2ccccc2)c1
CC50 at 72 h [2]: > 20 µM

Compound: FC(F)(F)[Se]CCOc1ccc(Oc2ccccc2)cc1
inhibition of growth at 1 µM [4]: 6.7%
CC50 at 72 h [2]: > 20 µM
EC50 [5]: > 1 µM

Compound: COc1ccc(OCC[Se]C#N)cc1
Activity [3]: Toxic
growth inhibition (GI) [6]: inactive

Compound: FC(F)(F)SCCOc1ccc(Oc2ccccc2)cc1
inhibition of growth at 10 µM [1]: 12%
CC50 at 72 h [2]: > 20 µM

Compound: N#C[Se]CCOc1ccccc1
Activity [7]: Toxic
